# Test results taken from ChEMBL document CHEMBL1155222, “Synthesis and anticancer activity of N-bis(trifluoromethyl)alkyl-N'-thiazolyl and N-bis(trifluoromethyl)alkyl-N'-benzothiazolyl ureas” (2009).
# Columns and labels:
# Type in all cases: functional
# NCI-H460 [1] = test: Anticancer activity against human NCI-H460 cells assessed as cell growth at 100 uM after 48 hrs by Alamar blue assay relative to control; conditions: NCI-H460, 48 h, read-out: Activity
# Method in brief: (§1)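 NCI one-dose pre-test on MCF7, NCI-H460 and SF-268. Cells were inoculated and preincubated, then exposed to a single 10^-4 M concentration for 48 h. End-point was alamar blue. Results are percent growth versus untreated control cells, with negative values indicating cell kill.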
# MCF7 = test: Anticancer activity against human MCF7 cells assessed as cell growth at 100 uM after 48 hrs by Alamar blue assay relative to control; conditions: MCF7, 48 h, read-out: Activity; method in brief: as §1
# SF-268 = test: Anticancer activity against human SF268 cells assessed as cell growth at 100 uM after 48 hrs by Alamar blue assay relative to control; conditions: SF-268, 48 h, read-out: Activity; method in brief: as §1
# SR = test: Anticancer activity against human SR cells after 48 hrs by sulforhodamine B assay
# Method in brief: (§2)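 NCI 60-cell-line panel; cells grown in RPMI 1640 with 5% FBS and 2 mM L-glutamine, plated at 5000–40,000 cells/well and preincubated 24 h at 37 °C, 5% CO2. Compounds came from DMSO stocks diluted in medium with gentamicin and were tested at five final concentrations, 10^-4 to 10^-8 M, for 48 h. Cells were fixed with TCA, stained with SRB and read at 515 nm. GI50, TGI and LC50 were derived as log molar values.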
# HOP-62 = test: Anticancer activity against human HOP62 cells after 48 hrs by sulforhodamine B assay; conditions: HOP-62, 48 h
# Method in brief: (§3)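 NCI 60-cell-line screen. Cells grown in RPMI 1640 with 5% FBS and 2 mM L-glutamine, plated at 5000–40,000 cells/well, and preincubated 24 h at 37 °C under 5% CO2. Compounds were taken from DMSO stocks and tested at five final concentrations, 10^-4 to 10^-8 M, for 48 h. Cells were TCA-fixed, stained with 0.4% SRB, and read at 515 nm. GI50, TGI and LC50 were derived as log molar values.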
# NCI-H322M = test: Anticancer activity against human NCI-H322M cells after 48 hrs by sulforhodamine B assay; method in brief: as §3
# NCI-H460 [2] = test: Anticancer activity against human NCI-H460 cells after 48 hrs by sulforhodamine B assay; conditions: NCI-H460, 48 h; method in brief: as §3
# HCC 2998 = test: Anticancer activity against human HCC2998 cells after 48 hrs by sulforhodamine B assay; conditions: HCC 2998, 48 h; method in brief: as §3
# KM12 = test: Anticancer activity against human KM12 cells after 48 hrs by sulforhodamine B assay; conditions: KM12, 48 h; method in brief: as §3
# SW-620 = test: Anticancer activity against human SW620 cells after 48 hrs by sulforhodamine B assay; conditions: SW-620, 48 h; method in brief: as §2
# SF-295 = test: Anticancer activity against human SF295 cells after 48 hrs by sulforhodamine B assay; conditions: SF-295, 48 h; method in brief: as §3
# SNB-19 = test: Anticancer activity against human SNB19 cells after 48 hrs by sulforhodamine B assay; conditions: SNB-19, 48 h; method in brief: as §2
# Malme-3M = test: Anticancer activity against human MALME-3M cells after 48 hrs by sulforhodamine B assay; method in brief: as §3
# TK-10 = test: Anticancer activity against human TK10 cells after 48 hrs by sulforhodamine B assay; conditions: TK-10, 48 h; method in brief: as §2
# DU-145 = test: Anticancer activity against human DU145 cells after 48 hrs by sulforhodamine B assay; conditions: DU-145, 48 h; method in brief: as §3
# MDA-N = test: Anticancer activity against human MDA-N cells after 48 hrs by sulforhodamine B assay; method in brief: as §3
# HL-60(TB) = test: Anticancer activity against human HL-60(TB) cells after 48 hrs by sulforhodamine B assay; conditions: HL-60, 48 h
# Method in brief: (§4)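 NCI 60-cell-line screen. Cells were grown in RPMI 1640 with 5% FBS and 2 mM L-glutamine, seeded at 5000–40,000 cells/well and preincubated 24 h at 37 °C, 5% CO2. Compounds in DMSO were diluted in medium with gentamicin and tested at five concentrations (10^-4 to 10^-8 M) for 48 h. Cells were then fixed with TCA, stained with SRB and read at 515 nm.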
# [3] = Anticancer activity against human RPMI8266 cells after 48 hrs by sulforhodamine B assay; method in brief: as §3
# NCI-H23 = test: Anticancer activity against human NCI-H23 cells after 48 hrs by sulforhodamine B assay; conditions: NCI-H23, 48 h; method in brief: as §4
smiles,measurement,setting,value
CCC(NC(=O)Nc1nc2ccccc2s1)(C(F)(F)F)C(F)(F)F,growth at 100 µM,NCI-H460 [1],-93%
same,growth at 100 µM,MCF7,-79%
same,growth at 100 µM,SF-268,-94%
same,GI50,SR,17 µM
same,GI50,HOP-62,17.8 µM
same,GI50,NCI-H322M,25.7 µM
same,GI50,NCI-H460 [2],21.4 µM
same,GI50,HCC 2998,19.1 µM
same,GI50,KM12,20.4 µM
same,GI50,SW-620,20.9 µM
same,GI50,SF-295,17 µM
same,GI50,SNB-19,20.9 µM
same,GI50,Malme-3M,15.5 µM
same,GI50,TK-10,21.9 µM
same,GI50,DU-145,18.6 µM
same,GI50,MDA-N,18.6 µM
O=C(Nc1nc2ccccc2s1)NC(C(F)(F)F)C(F)(F)F,growth at 100 µM,NCI-H460 [1],-74%
same,growth at 100 µM,MCF7,-10%
same,growth at 100 µM,SF-268,-39%
same,GI50,HL-60(TB),26.3 µM
same,GI50,[3],33.9 µM
same,GI50,SR,25.7 µM
same,GI50,HOP-62,38 µM
same,GI50,NCI-H322M,18.2 µM
same,GI50,NCI-H460 [2],22.4 µM
same,GI50,HCC 2998,20 µM
same,GI50,KM12,29.5 µM
same,GI50,SW-620,33.9 µM
same,GI50,SF-295,23.4 µM
same,GI50,SNB-19,35.5 µM
same,GI50,Malme-3M,20.4 µM
same,GI50,TK-10,31.6 µM
same,GI50,DU-145,30.2 µM
same,GI50,MDA-N,23.4 µM
O=c1[nH]cc(F)c(=O)[nH]1 [FLUOROURACIL],GI50,HL-60(TB),2.29 µM
same,GI50,SR,0.024 µM
same,GI50,HOP-62,0.398 µM
same,GI50,NCI-H322M,0.178 µM
same,GI50,NCI-H460 [2],0.0562 µM
same,GI50,NCI-H23,0.331 µM
same,GI50,HCC 2998,0.0525 µM
same,GI50,KM12,0.214 µM
same,GI50,SW-620,0.933 µM
same,GI50,SF-295,0.229 µM
same,GI50,SNB-19,3.8 µM
same,GI50,Malme-3M,0.0513 µM
same,GI50,TK-10,1.12 µM
same,GI50,DU-145,0.363 µM
O=C(Nc1nccs1)NC(C(F)(F)F)C(F)(F)F,growth at 100 µM,NCI-H460 [1],22%
same,growth at 100 µM,MCF7,35%
same,growth at 100 µM,SF-268,20%
same,GI50,HL-60(TB),72.4 µM
same,GI50,SR,24 µM
same,GI50,HOP-62,> 100 µM
same,GI50,NCI-H322M,87.1 µM
same,GI50,NCI-H460 [2],34.7 µM
same,GI50,HCC 2998,31.6 µM
same,GI50,KM12,39.8 µM
same,GI50,SW-620,> 100 µM
same,GI50,SF-295,43.7 µM
same,GI50,SNB-19,49 µM
same,GI50,Malme-3M,29.5 µM
same,GI50,TK-10,51.3 µM
same,GI50,DU-145,63.1 µM
same,GI50,MDA-N,> 100 µM
CC(NC(=O)Nc1nc2ccccc2s1)(C(F)(F)F)C(F)(F)F,growth at 100 µM,NCI-H460 [1],43%
same,growth at 100 µM,MCF7,62%
same,growth at 100 µM,SF-268,28%
same,GI50,HL-60(TB),97.7 µM
same,GI50,[3],38.9 µM
same,GI50,SR,3.63 µM
same,GI50,HOP-62,31.6 µM
same,GI50,NCI-H322M,26.9 µM
same,GI50,NCI-H460 [2],24.5 µM
same,GI50,HCC 2998,38.9 µM
same,GI50,KM12,46.8 µM
same,GI50,SW-620,45.7 µM
same,GI50,SF-295,60.3 µM
same,GI50,SNB-19,24.5 µM
same,GI50,Malme-3M,15.1 µM
same,GI50,TK-10,49 µM
same,GI50,DU-145,91.2 µM
same,GI50,MDA-N,97.7 µM
CNC(=O)Nc1ccccc1,GI50,HL-60(TB),100 µM
same,GI50,[3],100 µM
same,GI50,SR,100 µM
same,GI50,HOP-62,100 µM
same,GI50,NCI-H322M,100 µM
same,GI50,NCI-H460 [2],100 µM
same,GI50,NCI-H23,100 µM
same,GI50,HCC 2998,100 µM
same,GI50,KM12,100 µM
same,GI50,SW-620,100 µM
same,GI50,SF-295,100 µM
same,GI50,SNB-19,100 µM
same,GI50,Malme-3M,100 µM
same,GI50,TK-10,100 µM
same,GI50,DU-145,100 µM
same,GI50,MDA-N,100 µM
CCC(NC(=O)Nc1nccs1)(C(F)(F)F)C(F)(F)F,growth at 100 µM,NCI-H460 [1],6%
same,growth at 100 µM,MCF7,20%
same,growth at 100 µM,SF-268,40%
same,GI50,SR,30.2 µM
same,GI50,HOP-62,> 100 µM
same,GI50,NCI-H322M,> 100 µM
same,GI50,NCI-H460 [2],38.9 µM
same,GI50,HCC 2998,74.1 µM
same,GI50,KM12,46.8 µM
same,GI50,SW-620,83.2 µM
same,GI50,SF-295,52.5 µM
same,GI50,SNB-19,> 100 µM
same,GI50,Malme-3M,58.9 µM
same,GI50,TK-10,31.6 µM
same,GI50,DU-145,69.2 µM
same,GI50,MDA-N,60.3 µM
